{"source": "paper PMC4873341", "about": "(Molecular cancer therapeutics, 2016)", "key": {"[1]": {"system": "ASZ and BSZ basal cell carcinoma cells", "assay": "Quantitative PCR of Gli1 transcript in ASZ and BSZ basal cell carcinoma cells", "type": "cell-based, murine", "conditions": "posaconazole 1 μM; KAAD-cyclopamine 40 nM; GDC-0449 40 nM; 2 days"}, "SMO": {"molecular_target": "SMO (Mus musculus, UniProt P56726)", "sequence (P56726 33-793)": "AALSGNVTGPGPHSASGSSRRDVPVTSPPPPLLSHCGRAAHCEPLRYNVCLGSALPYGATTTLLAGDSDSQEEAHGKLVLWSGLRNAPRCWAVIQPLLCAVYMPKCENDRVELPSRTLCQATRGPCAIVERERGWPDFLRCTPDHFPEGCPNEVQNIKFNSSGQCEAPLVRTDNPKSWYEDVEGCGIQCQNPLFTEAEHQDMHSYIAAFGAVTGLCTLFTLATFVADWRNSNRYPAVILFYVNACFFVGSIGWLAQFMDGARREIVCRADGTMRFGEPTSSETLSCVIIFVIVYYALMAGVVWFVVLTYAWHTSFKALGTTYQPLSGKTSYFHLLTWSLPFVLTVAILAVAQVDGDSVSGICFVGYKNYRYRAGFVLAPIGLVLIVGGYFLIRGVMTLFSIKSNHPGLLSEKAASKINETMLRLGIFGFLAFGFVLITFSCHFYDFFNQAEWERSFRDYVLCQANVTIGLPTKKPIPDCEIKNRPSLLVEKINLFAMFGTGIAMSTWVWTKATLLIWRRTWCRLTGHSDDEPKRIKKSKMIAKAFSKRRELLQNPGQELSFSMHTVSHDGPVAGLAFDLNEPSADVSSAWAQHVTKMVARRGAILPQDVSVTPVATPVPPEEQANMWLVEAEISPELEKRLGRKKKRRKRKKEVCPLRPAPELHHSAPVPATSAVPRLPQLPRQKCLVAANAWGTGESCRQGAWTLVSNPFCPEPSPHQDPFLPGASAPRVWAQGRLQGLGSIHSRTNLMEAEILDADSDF", "assay": "Fluorescent BODIPY-cyclopamine competition assay", "type": "binding", "conditions": "BODIPY-cyclopamine 5 nM"}, "Hh pathway (SMO) [2]": {"system": "Hh pathway (SMO)", "assay": "SHH-Light2 reporter assay stimulated with SAG", "type": "cell-based", "conditions": "for EC50: read-out: EC50 of SAG"}, "Hh pathway": {"system": "Hh pathway", "type": "cell-based", "conditions": "for Hh pathway inhibition by single drug at subtherapeutic dose: posaconazole 1 μM, KAAD-cyclopamine 10 nM, vismodegib 20 nM, SHHN CM; for Induction of Hh pathway activation by sterol alone: Shh-Light2 cells, absence of SHHN conditioned medium"}, "CYP2C19": {"system": "CYP2C19", "conditions": "cited from earlier work"}, "[3]": {"system": "cytochrome P450 (CYP) 3A4", "conditions": "cited from earlier work"}, "CYP2C9": {"system": "CYP2C9", "conditions": "cited from earlier work"}, "CYP 1A2": {"system": "CYP 1A2", "conditions": "cited from earlier work"}, "Hh pathway (SMO) [4]": {"system": "Hh pathway (SMO)", "assay": "SHH-Light2 reporter assay stimulated with 20", "type": "cell-based"}, "[5]": {"system": "drug-resistant SMO mutants (D477G, E522K, G457S, S392N, D388N, N223D, L225R)", "type": "cell-based, murine"}, "[6]": {"system": "Hh pathway in allografted BCC tumors", "assay": "Gli1 mRNA in allografted BCC tumors", "type": "in vivo, mice", "conditions": "30 or 60 mg/kg twice per day by oral gavage for 5 days; p = 0.0224, p = 0.0033"}, "[7]": {"system": "Hh pathway (Ptch-/- murine embryonic fibroblast cells)", "type": "cell-based", "conditions": "Mus musculus, read-out: IC50 of Hh pathway inhibition"}, "CYP 2C8": {"system": "CYP 2C8", "conditions": "cited from earlier work"}, "[8]": {"system": "SMO accumulation in primary cilia", "type": "cell-based", "conditions": "SHHN and posaconazole 7.5 μM; ~87% with SHHN and vehicle; p < 0.0001", "in_short": "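NIH-3T3 cells were stimulated with SHHN conditioned medium together with 7.5 μM test compound or vehicle. Cells were immunostained for SMO (rabbit polyclonal, 1:750) and acetylated tubulin (mouse monoclonal, 1:1000), then detected with AlexaFluor 488 and 594 secondaries. Confocal images were scored for the percentage of primary cilia with SMO; mean ± S.D. of at least 7 fields.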"}, "[9]": {"system": "murine Ptch+/-;p53-/- BCC allografts", "assay": "Tumor growth of subcutaneous BCC allografts", "type": "in vivo, mice", "conditions": "30 mg/kg or 60 mg/kg twice-daily, oral gavage; p < 0.005"}, "CYP 2D6": {"system": "CYP 2D6", "conditions": "cited from earlier work"}, "[10]": {"assay": "Plasma pharmacokinetic study, single oral dose", "type": "in vivo, Balb-c mice", "conditions": "for AUC(0-t) / Cmax: Balb-c, mouse, plasma, po", "in_short": "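Balb-c mice, given acidified drinking water (pH 2.5), received one oral gavage of test-compound oral suspension diluted in sterile water (30 or 60 mg/kg). Mice were killed at various times. Plasma was extracted with methanol/formic acid containing tolbutamide internal standard and analysed by LC-MS/MS (C18 column). Parameters came from noncompartmental analysis; 3 mice per time point, mean ± S.D.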"}, "CYP 2E1": {"system": "CYP 2E1", "conditions": "cited from earlier work"}, "BCC tumors": {"system": "BCC tumors", "assay": "Necrosis scoring of H&E sections of BCC tumors", "type": "in vivo, mice", "conditions": "posaconazole treated vs vehicle control; p = 0.0028"}, "SMOA1 (SMO W539L) mutant": {"system": "SMOA1 (SMO W539L) mutant", "type": "cell-based", "conditions": "Shh-Light2 SmoA1 cells"}, "SMO-G457S": {"system": "SMO-G457S", "type": "cell-based, murine"}, "[11]": {"conditions": "increasing concentrations of posaconazole"}, "[12]": {"conditions": "higher than human values of ref 41"}}, "note": "Like-named read-outs stand apart in the source and are kept apart here.", "data": [{"molecule": "CC1=C2C[C@H]3[C@@H](CC=C4CC(=O)CC[C@@]43C)[C@@H]2CC[C@]12O[C@@H]1C[C@H](C)CN(CCNC(=O)CCCCCNC(=O)CCc3ccccc3)[C@H]1[C@H]2C", "note": "[KAAD-cyclopamine]", "values": [{"measurement": "Pathway inhibition as measured by Gli1 mRNA, single drug", "setting": "[1]", "result": "significantly inhibited the pathway"}, {"measurement": "Fluorescence of BODIPY-cyclopamine bound to SMO", "setting": "SMO; KAAD-cyclopamine 200 nM and 400 nM", "result": "reduced the fluorescence of BD bound to SMO to baseline levels"}, {"measurement": "Shift (increase) of the EC50 of SAG", "setting": "Hh pathway (SMO) [2]; KAAD-cyclopamine 20 nM (1x IC50)", "result": "~ 3.5 fold"}, {"measurement": "Hh pathway inhibition by single drug at subtherapeutic dose", "setting": "Hh pathway", "result": "partially inhibited the Hh pathway"}, {"measurement": "IC50", "setting": "Hh pathway; read-out: IC50 of Hh pathway inhibition (given as 1x IC50), SHH-Light2 cells", "result": 0.02, "unit": "µM"}]}, {"molecule": "CNC1CCC(N(Cc2cccc(-c3ccncc3)c2)C(=O)c2sc3ccccc3c2Cl)CC1", "note": "(stereo not drawn) [SAG]", "values": [{"measurement": "EC50", "setting": "Hh pathway (SMO) [2]; 0 nM KAAD-cyclopamine", "result": 0.034, "unit": "µM"}, {"measurement": "EC50", "setting": "Hh pathway (SMO) [2]; with 100 nM KAAD-cyclopamine", "result": 0.244, "unit": "µM"}]}, {"molecule": "CC(C)CCC[C@@H](C)[C@H]1CC[C@H]2[C@@H]3CC=C4C[C@@H](O)CC[C@]4(C)[C@H]3CC[C@]12C", "note": "[cholesterol]", "values": [{"measurement": "Induction of Hh pathway activation by sterol alone", "setting": "Hh pathway", "result": "insufficient to induce Hh pathway activation"}]}, {"molecule": "CC(C)=CCC[C@@H](C)[C@H]1CC[C@H]2[C@@H]3CC=C4C[C@@H](O)CC[C@]4(C)[C@H]3CC[C@]12C", "note": "[desmosterol]", "values": [{"measurement": "Induction of Hh pathway activation by sterol alone", "setting": "Hh pathway", "result": "insufficient to induce Hh pathway activation"}]}, {"molecule": "CC(O)C(C)n1ncn(-c2ccc(N3CCN(c4ccc(OCC5COC(Cn6cncn6)(c6ccc(Cl)cc6Cl)O5)cc4)CC3)cc2)c1=O", "note": "(stereo not drawn) [hydroxy-itraconazole]", "values": [{"measurement": "CYP2C19 inhibition", "setting": "CYP2C19", "result": "weaker inhibitors"}, {"measurement": "CYP3A4 inhibition", "setting": "[3]", "result": "strong inhibitors and substrates"}, {"measurement": "CYP2C9 inhibition", "setting": "CYP2C9", "result": "weaker inhibitors"}]}, {"molecule": "CCC(C)n1ncn(-c2ccc(N3CCN(c4ccc(OCC5COC(Cn6cncn6)(c6ccc(Cl)cc6Cl)O5)cc4)CC3)cc2)c1=O", "note": "(stereo not drawn) [itraconazole]", "values": [{"measurement": "CYP2C19 inhibition", "setting": "CYP2C19", "result": "weaker inhibitors"}, {"measurement": "CYP3A4 inhibition", "setting": "[3]", "result": "strong inhibitors and substrates"}, {"measurement": "CYP2C9 inhibition", "setting": "CYP2C9", "result": "weaker inhibitors"}]}, {"molecule": "CC(C)CCC[C@@H](C)[C@H]1CC[C@H]2C3=CC[C@H]4C[C@@H](O)CC[C@]4(C)[C@H]3CC[C@]12C", "note": "[lathosterol]", "values": [{"measurement": "Induction of Hh pathway activation by sterol alone", "setting": "Hh pathway", "result": "insufficient to induce Hh pathway activation"}]}, {"molecule": "CC[C@@H]([C@H](C)O)n1ncn(-c2ccc(N3CCN(c4ccc(OC[C@@H]5CO[C@@](Cn6cncn6)(c6ccc(F)cc6F)C5)cc4)CC3)cc2)c1=O", "note": "[posaconazole]", "values": [{"measurement": "CYP1A2 inhibition", "setting": "CYP 1A2", "result": "does not inhibit"}, {"measurement": "IC50", "setting": "Hh pathway (SMO) [4]; Shh Light2, read-out: IC50 of pathway activation by 20(S)-hydroxycholesterol", "result": 0.164, "unit": "µM"}, {"measurement": "Effect on maximal pathway activation of 20(S)-hydroxycholesterol", "setting": "Hh pathway (SMO) [4]; [11]", "result": "decreased maximal pathway activation"}, {"measurement": "Effect on the EC50 of 20(S)-hydroxycholesterol", "setting": "Hh pathway (SMO) [4]; [11]", "result": "did not significantly alter the EC50 of the oxysterol"}, {"measurement": "Pathway inhibition as measured by Gli1 mRNA, single drug", "setting": "[1]", "result": "significantly inhibited the pathway"}, {"measurement": "Fluorescence of BODIPY-cyclopamine bound to SMO", "setting": "SMO; increasing concentrations up to 10 μM", "result": "did not significantly decrease the fluorescence"}, {"measurement": "Activity against drug-resistant SMO mutants, single drug", "setting": "[5]; Smo-/- fibroblasts, SHHN CM", "result": "showed inhibitory activity against all of the tested drug-resistant SMO mutants"}, {"measurement": "Hh pathway inhibition in tumors as measured by Gli1 mRNA", "setting": "[6]", "result": "significant inhibition of the Hh pathway"}, {"measurement": "IC50", "setting": "[7]", "result": 0.986, "unit": "µM"}, {"measurement": "CYP2C8 inhibition", "setting": "CYP 2C8", "result": "does not inhibit"}, {"measurement": "Primary cilia with SMO accumulation", "setting": "[8]", "result": "~ 16%"}, {"measurement": "CYP3A4 inhibition", "setting": "[3]", "result": "inhibits"}, {"measurement": "CYP2C9 inhibition", "setting": "CYP2C9", "result": "does not inhibit"}, {"measurement": "Effect on maximal induction of pathway activation by SAG", "setting": "Hh pathway (SMO) [2]; posaconazole 0 to 7.5 μM", "result": "significantly decreased the maximal induction of pathway activation"}, {"measurement": "Effect on the EC50 of SAG", "setting": "Hh pathway (SMO) [2]; posaconazole 0 to 7.5 μM", "result": "did not significantly alter the EC50 of SAG"}, {"measurement": "Tumor growth compared to vehicle control", "setting": "[9]", "result": "significantly suppressed tumor growth"}, {"measurement": "CYP2D6 inhibition", "setting": "CYP 2D6", "result": "does not inhibit"}, {"measurement": "Decrease of the IC50 of posaconazole by KAAD-cyclopamine", "setting": "Hh pathway; increasing concentrations of KAAD-cyclopamine", "result": "~ 2.5 fold"}, {"measurement": "Hh pathway inhibition by single drug at subtherapeutic dose", "setting": "Hh pathway", "result": "partially inhibited the Hh pathway"}, {"measurement": "AUC(0-t)", "setting": "[10]; 30 mg/kg", "result": 245, "unit": "µg·h/mL"}, {"measurement": "Cmax", "setting": "[10]; 30 mg/kg", "result": 16100, "unit": "ng/mL"}, {"measurement": "AUC(0-t)", "setting": "[10]; 60 mg/kg", "result": 288, "unit": "µg·h/mL"}, {"measurement": "Cmax", "setting": "[10]; 60 mg/kg", "result": 15900, "unit": "ng/mL"}, {"measurement": "AUC0-24h, murine 30 mg/kg relative to human 800 mg single dose", "setting": "[10]; [12]", "result": "~ 5 x"}, {"measurement": "Plasma Cmax, murine 30 mg/kg relative to human 800 mg single dose", "setting": "[10]; [12]", "result": "~ 12 x"}, {"measurement": "CYP2E1 inhibition", "setting": "CYP 2E1", "result": "does not inhibit"}, {"measurement": "Tumor necrosis (necrosis score 0-3)", "setting": "BCC tumors", "result": "significant levels of necrosis"}, {"measurement": "Inhibition of pathway activity", "setting": "SMOA1 (SMO W539L) mutant", "result": "no inhibitory effect"}]}, {"molecule": "Cc1c(C(=O)Nc2ccc(N3C[C@@H](C)O[C@@H](C)C3)nc2)cccc1-c1ccc(OC(F)(F)F)cc1", "note": "[sonidegib]", "values": [{"measurement": "Response of sonidegib-resistant SMO mutants", "setting": "[5]; sonidegib 0.5 μM (~80x IC50)", "result": "resistant"}, {"measurement": "Response of SMO-G457S", "setting": "SMO-G457S; sonidegib 0.05 μM", "result": "resistant"}, {"measurement": "Response of SMO-G457S", "setting": "SMO-G457S; sonidegib 0.5 μM", "result": "inhibited"}]}, {"molecule": "CS(=O)(=O)c1ccc(C(=O)Nc2ccc(Cl)c(-c3ccccn3)c2)c(Cl)c1", "note": "[vismodegib]", "values": [{"measurement": "Pathway inhibition as measured by Gli1 mRNA, single drug", "setting": "[1]", "result": "significantly inhibited the pathway"}, {"measurement": "Response of vismodegib-resistant SMO mutants (D477G, E522K)", "setting": "[5]; vismodegib 0.5 μM (~40x IC50)", "result": "resistant"}, {"measurement": "Hh pathway inhibition by single drug at subtherapeutic dose", "setting": "Hh pathway", "result": "partially inhibited the Hh pathway"}]}, {"molecule": "C[C@@H](c1ncncc1F)[C@](O)(Cn1cncn1)c1ccc(F)cc1F", "note": "[voriconazole]", "values": [{"measurement": "IC50", "setting": "Hh pathway; Shh Light2, read-out: No detectable inhibition of the Hh pathway up to", "result": "> 40", "unit": "µM"}]}]}
